Measured values as given in ChEMBL document CHEMBL3763099, “Synthesis and evaluation of 1,7-diheteroarylhepta-1,4,6-trien-3-ones as curcumin-based anticancer agents” (Eur J Med Chem, 2016).

Columns and labels:
Type in all cases: functional
[1] = Cytotoxicity against human DU145 cells assessed as inhibition of cell viability at 10 uM after 3 days by trypan blue dye exclusion assay; details: DU-145, 72 h
How it was run: (§1)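 Viable cells were counted by trypan blue exclusion on an automated analyzer. Viability was taken as treated/vehicle viable cell count. The inhibitory rate is the control percentage viability minus the treated percentage viability. Variation between replicate experiments was at most 5%.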

[2] = Cytotoxicity against human PC3 cells assessed as inhibition of cell viability at 10 uM after 3 days by trypan blue dye exclusion assay; details: PC-3, 72 h; how it was run: as §1
[3] = Cytotoxicity against human PC3 cells assessed as inhibition of cell viability at 1 uM after 3 days by trypan blue dye exclusion assay; details: PC-3, 72 h; how it was run: as §1
[4] = Cytotoxicity against human DU145 cells assessed as inhibition of cell viability at 1 uM after 3 days by trypan blue dye exclusion assay; details: DU-145, 72 h; how it was run: as §1
[5] = test system: LNCaP; experiment: Cytotoxicity against human LNCAP cells assessed as inhibition of cell viability at 10 uM after 3 days by trypan blue dye exclusion assay; details: 72 h; how it was run: as §1
[6] = test system: LNCaP; experiment: Cytotoxicity against human LNCAP cells assessed as inhibition of cell viability at 1 uM after 3 days by trypan blue dye exclusion assay; details: 72 h; how it was run: as §1
[7] = test system: HeLa; experiment: Cytotoxicity against human HeLa cells assessed as inhibition of cell viability at 10 uM after 3 days by trypan blue dye exclusion assay; details: 72 h; how it was run: as §1
[8] = test system: HeLa; experiment: Cytotoxicity against human HeLa cells assessed as inhibition of cell viability at 1 uM after 3 days by trypan blue dye exclusion assay; details: 72 h; how it was run: as §1

SMILES | inhibition at 10 µM [1] [%] | inhibition at 10 µM [2] [%] | inhibition at 1 µM [3] [%] | inhibition at 1 µM [4] [%] | inhibition at 10 µM [5] [%] | inhibition at 1 µM [6] [%] | inhibition at 10 µM [7] [%] | inhibition at 1 µM [8] [%]
CCCn1ccnc1/C=C/C=C/C(=O)/C=C/c1nccn1CCC | 84 | 91 | 23 | 25 | 95 | 38 | 98 | 34
Cc1nc(C(F)(F)F)c(/C=C/C=C/C(=O)/C=C/c2sc(C)nc2C(F)(F)F)s1 | 80 | 88 | 24 | 13 | 92 | 37 | 96 | 12
O=C(/C=C/C=C/c1nccs1)/C=C/c1nccs1 | 65 | 86 | 28 | 2 | 80 | 28 | 94 | 11
Cc1csc(/C=C/C=C/C(=O)/C=C/c2nc(C)cs2)n1 | 46 | 86 | 25 | 8 | 57 | 21 | 96 | 20
CC(C)=CCn1ccnc1/C=C/C=C/C(=O)/C=C/c1nccn1CC=C(C)C | 75 | 87 | 35 | 0 | 70 | 38 | 94 | 66
CCCCCCn1ccnc1/C=C/C=C/C(=O)/C=C/c1nccn1CCCCCC | 86 | 85 | 11 | 34 | 76 | 31 | 98 | 32
Cc1cc(/C=C/C=C/C(=O)/C=C/c2cc(C)on2)no1 | 79 | 88 | 25 | 25 | 70 | 13 | 97 | 17
Cn1cc(Br)c(/C=C/C=C/C(=O)/C=C/c2nn(C)cc2Br)n1 | 86 | 91 | 25 | 42 | 63 | 38 | 95 | 52
COc1cc(/C=C/C(=O)CC(=O)/C=C/c2ccc(O)c(OC)c2)ccc1O [CURCUMIN] | 59 | 55 | 2.5 | 7 | 66 | 29 | 50 | 14
O=C(/C=C/C=C/c1ccncc1)/C=C/c1ccncc1 | 81 | 84 | 33 | 60 | 50 | 20 | 95 | 22
CCn1ccnc1/C=C/C=C/C(=O)/C=C/c1nccn1CC | 84 | 85 | 32 | 34 | 62 | 23 | 98 | 43
CCCCn1ccnc1/C=C/C=C/C(=O)/C=C/c1nccn1CCCC | 91 | 87 | 33 | 35 | 92 | 47 | 92 | 44
Cc1cccc(/C=C/C=C/C(=O)/C=C/c2cccc(C)n2)n1 | 75 | 91 | 35 | 12 | 57 | 50 | 94 | 40
CCCCCn1ccnc1/C=C/C=C/C(=O)/C=C/c1nccn1CCCCC | 88 | 86 | 36 | 43 | 94 | 44 | 95 | 39
Cn1ccnc1/C=C/C=C/C(=O)/C=C/c1nccn1C | 66 | 83 | 35 | 21 | 55 | 41 | 93 | 18
O=C(/C=C/C=C/c1ccncc1F)/C=C/c1ccncc1F | 81 | 84 | 19 | 36 | 66 | 31 | 94 | 26
O=C(/C=C/C=C/c1ccccn1)/C=C/c1ccccn1 | 37 | 20 | 17 | 11 | 7.2 | 0 | 24 | 21
O=C(/C=C/C=C/c1cccnc1)/C=C/c1cccnc1 | 87 | 86 | 24 | 24 | 61 | 2 | 97 | 20
CC(C)CCn1ccnc1/C=C/C=C/C(=O)/C=C/c1nccn1CCC(C)C | 88 | 89 | 32 | 32 | 75 | 33 | 95 | 31
CCCCCCCn1ccnc1/C=C/C=C/C(=O)/C=C/c1nccn1CCCCCCC | 93 | 92 | 28 | 25 | 70 | 12 | 99 | 13
CC(C)CCn1c(/C=C/C=C/C(=O)/C=C/c2nc3ccccc3n2CCC(C)C)nc2ccccc21 | 97 | 93 | 58 | 21 | 60 | 15 | 97 | 53
